# According to PubChem BioAssay AID871 (The Scripps Research Institute Molecular Screening Center, 2007):
# Out of some 190,000 compounds screened, about 1,800 (0.95%) were called active. The sample holds actives, similar compounds and a random draw of the others, so the mix is not that of the screen. Unmarked numbers belong to inactive results.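 The calls were made as follows: active = activation above the screen-wide mean of compound activation plus 3 SD (cut at about 130% in these data); inactive = the rest.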
# Assay: enhancers of STAT3 transcriptional signaling – U3A cells, luciferase, luminescence, MLSCN library, primary screen (AID 871);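 also: 0% = background luminescence of wells with medium and substrate only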
# Conditions: IL-6 STAT3-luciferase reporter, at 5.6 µM, stronger effect = higher value, 100% = signal with IL-6 EC80 alone
# Outline: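 Material: human U3A cells carrying STAT3-luciferase construct. Measured by: reporter luminescence signal. Timing: compound 1 h, then IL-6 6 h at 37 °C.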
row,SMILES,activation (% of control)
1,Cc1cccc(N(CC(=O)N=Nc2c(O)[nH]c3ccccc23)S(C)(=O)=O)c1C,140% (active)
2,COC(=O)c1c(-c2cccs2)csc1NC(=O)CSc1ncnc2sc(C)c(C)c12,93.1%
3,CCC(C)NC(=O)CN(C1CCCCC1)S(C)(=O)=O (stereo not drawn),105%
4,CSCCC(Nc1nc2ccccc2s1)C(=O)O (stereo not drawn),99.7%
5,COc1cc(NS(=O)(=O)c2ccc(NC(=O)c3ccc(S(=O)(=O)N4CCCCC4)cc3)cc2)ncn1,97.5%
6,O=C(NC(Cc1c[nH]c2ccccc12)C(=O)O)/C(=C/c1ccco1)NC(=O)c1ccccc1 (stereo not drawn),107%
7,COc1ccccc1-c1nnc(SCC(=O)Nc2ccccc2)o1,91.3%
8,CCC(C)NC(=O)c1nn(C)c(=O)c2ccccc12 (stereo not drawn),100%
9,COc1ccc(Cl)cc1NC(=O)c1oc(C)nc1C,162% (active)
10,CCOC(=O)c1ccccc1NC(=S)N1CCC(C(N)=O)CC1,98.2%
11,Cc1cccc(N=Nc2c(C)[nH]n(-c3ccccc3)c2=O)c1,122%
12,Cn1c(=NC(=O)c2ccco2)sc2cccc(F)c21,144% (active)
13,Cc1nc(C)c(C(=O)Nc2ccc(C)c(F)c2)o1,92.3%
14,Cn1nc(C(F)(F)F)c2cc(C(=O)N3CCOCC3)sc21,105%
15,CCOC(=O)c1c(-c2cccc(C)c2)csc1NC(=O)c1c(-c2ccccc2)noc1C,137% (active)
16,O=C(NCCCO)/C(=C\C=C\c1ccccc1)NC(=O)c1ccccc1Cl,101%
17,Cc1csc(CN(C)C(=O)CC2C(=O)NCCN2CC(C)(C)C)n1 (stereo not drawn),96.6%
18,COc1cc2c(cc1OC)CN(C(=O)c1cc(=O)c3ccccc3o1)CC2,92.7%
19,COc1ccc(/C=C(/CC(=O)Nc2ccc(C)cc2)c2nc3ccccc3s2)cc1,103%
20,O=C(Nc1nnc(SCc2ccccc2Cl)s1)c1cccc([N+](=O)[O-])c1,109%
21,Cc1cc(Cl)ccc1NC(=S)NCCCN1CCCC1=O,98.6%
22,Cc1nn(Cc2ccc(Cl)c(Cl)c2)c(C)c1NC(=O)c1cc(C2CC2)on1,92.8%
23,Fc1ccc(COc2cccc(-c3n[nH]c(=S)o3)c2)cc1,102%
24,Cc1ccc(NC(=O)c2cc(-c3ccc(C)o3)nc3ccccc23)nc1,104%
25,C=CCCC(=O)Nc1nc(C)c(-c2csc(Nc3ccc(Cl)cc3)n2)s1,159% (active)

row,SMILES,activation (% of control)
1,COCc1ccc(C(=O)N2CCc3c([nH]c4ccccc34)C2c2ccccn2)s1 (stereo not drawn),96.9%
2,CC(C)CCN1C(=O)c2ccc(C(=O)Nc3cccc(S(N)(=O)=O)c3)cc2C1=O,93.1%
3,NC(=O)Cn1nc([N+](=O)[O-])nc1Oc1ccc(Br)cc1,93.7%
4,Cn1c(=O)c2cc(S(=O)(=O)NCCC(=O)Nc3ccc(F)cc3F)ccc2n(C)c1=O,109%
5,Oc1cccc(C2c3[nH]c4ccccc4c3CCN2Cc2cnn(-c3ccccc3)c2)c1 (stereo not drawn),138% (active)
6,O=C1NC2(CCCCCC2)C(=O)N1CCS(=O)(=O)Oc1ccccc1,104%
7,Cc1nccn1CCCNC(=O)CC1C(=O)NCCN1Cc1ccc(Cl)c(F)c1 (stereo not drawn),100%
8,CSc1nc(O)c(Cc2ccccc2)c(=O)[nH]1,95.3%
9,CCC(C(=O)Nc1ccc2c(c1)OCCO2)c1ccccc1 (stereo not drawn),93.2%
10,CCN=c1sc(C(=O)Nc2ccccc2)c(C)n1CC,84.4%
11,Cc1c(Cl)c([N+](=O)[O-])nn1CCCC(=O)NC(C)c1ccccc1 (stereo not drawn),101%
12,Cc1ccc(-n2c(SCC(=O)Nc3ncc(Cl)cc3Cl)nc3ccccc32)cc1,98%
13,O=C(CN1CCCC1)N1CCN(c2ccccc2)CC1,104%
14,COc1ccc(OC(C)C(=O)NCCc2nc3ccccc3[nH]2)cc1 (stereo not drawn),98.1%
15,O=C(c1ccc(-c2ccccc2)cc1)C1CCCN(C(=O)c2cncs2)C1 (stereo not drawn),98.2%
16,COc1cccc(NC(=S)C(C#N)=C2N(C)c3ccccc3N2C)c1,145% (active)
17,O=C(/C(=C/c1cccc(Cl)c1)c1nc2ccccc2[nH]1)c1ccccc1,98.5%
18,CC(=O)Nc1ccc(Nc2nc3c(S(=O)(=O)c4ccc(C)c(C)c4)nnn3c3ccccc23)cc1,95.2%
19,CCCN(CCC)c1c([N+](=O)[O-])c(=O)oc2ccccc12,96.6%
20,CSCCC(NC(=O)c1ccco1)C(=O)OCC(=O)Nc1ncc(Cl)c(C)c1Cl (stereo not drawn),145% (active)
21,CC(=O)Nc1ccc(Nc2c3ccccc3nc3ccccc23)cc1,218% (active)
22,CCOC(=O)N1CCN(CC(=O)Nc2ccc(F)cc2)CC1,108%
23,Cc1ccc(Cl)cc1NC(=S)N(CCN(C)C)Cc1cccs1,96.1%
24,Cc1ccc(C(=O)N/C(=C\c2ccco2)C(=O)N2CCSCC2)cc1C,109%
25,Cc1cccc(C2c3[nH]c4ccccc4c3CCN2C(=O)c2cc(-c3cccn3C)n[nH]2)n1 (stereo not drawn),134% (active)

row,SMILES,activation (% of control)
1,Cc1ccn(-c2cccc(-n3ccc(C)n3)n2)n1,93.6%
2,Cc1nc2scc(-c3cccs3)c2c(=O)n1N,97.7%
3,CCCC(=O)N1CCc2[nH]c3ccccc3c2C1,99.4%
4,Cc1cc(C(=O)NNC(=S)Nc2ccccc2C)cs1,100%
5,C#CCCCc1nc2ccccc2c(=O)n1N,96.4%
6,CCOC(=O)C1(Cc2cccc(OC)c2)CCN(Cc2csc(C(C)=O)c2)CC1,92.5%
7,CCSc1nnc(-c2cc3c(s2)-c2ccccc2CC3)o1,173% (active)
8,Clc1cccc(-c2nc3nc4ccccc4nc3n2Cc2ccco2)c1,135% (active)
9,Cc1nc(NC(=O)CN(C)S(=O)(=O)c2ccc(Cl)cc2)sc1C,106%
10,COc1ccc(CN2CCN(Cc3cn(C)nc3-c3ccccc3)CC2CCO)c(C)c1C (stereo not drawn),105%
11,COc1ccc(NC(=O)C(Br)C(C)C)cc1 (stereo not drawn),101%
12,C/C(=N\NC(=O)CSc1nc2ccccc2c(=O)n1-c1ccccc1C)c1cccs1,105%
13,NC(=O)c1ccc(NC(=O)COC(=O)C(Cc2ccccc2)NC(=O)c2ccccc2)cc1 (stereo not drawn),92.8%
14,CCC(CC)NC(=O)CSc1nnc(-c2c[nH]c3ccccc23)o1,90.9%
15,CCCc1nnc(SCC(=O)N2C(C)CCCC2C)n1CC (stereo not drawn),105%
16,O=C(CCC(=O)NNc1nc2ccccc2c2nc(-c3ccccc3)nn12)NCCCN1CCCC1=O,112%
17,CCn1c(SCC(=O)N/N=C/C=C/c2ccccc2[N+](=O)[O-])nnc1-c1ccccc1,138% (active)
18,Cn1c(=NC(=O)C2CC2)sc2cc(F)cc(F)c21,135% (active)
19,Cc1cc(/C=N/NC(=O)c2cccnc2)c(C)n1CC(C)C,118%
20,COc1ccc(/C=C(\NC(=O)c2ccc(OC)c(OC)c2)C(=O)NCCc2c[nH]c3ccccc23)cc1,112%
21,CCOc1cc(C(=O)N2CCc3cc(OC)c(OC)cc3C2)ccc1OC(F)F,133% (active)
22,COc1cc(/C=C/C(=O)OCC(=O)NC(=O)NCc2ccccc2)ccc1OCC#N,95.5%
23,CCn1c(Cc2ccccc2)nnc1SCc1nc2ccccc2c(=O)[nH]1,107%
24,COc1cccc(NC(=O)C(C)Oc2ccccc2)c1 (stereo not drawn),97.5%
25,COc1ccccc1-c1nnc(NC(=O)c2ccc3ncsc3c2)o1,146% (active)

row,SMILES,activation (% of control)
1,CCOC(=O)CN(C)Cc1c[nH]c2ccccc12,137% (active)
2,COc1ccccc1N1CCN(C(=O)CSc2nnc(-c3ccoc3C)o2)CC1,93.7%
3,CC(C)CNC(=O)COC(=O)/C=C/c1ccco1,105%
4,O=C(CSc1ccccn1)Nc1nc2c(ccc3ccccc32)s1,103%
5,COc1ccc(CCNC(=O)COC(=O)Cc2cc(OC)c(OC)c(OC)c2)cc1,111%
6,O=C(CCc1nnc(CCCCc2ccccc2)o1)NC(c1cccnc1)C(F)(F)F (stereo not drawn),104%
7,CCCCn1c(=O)c(C(C)=O)c(O)c2ccccc21,106%
8,CCCCC(=O)Nc1nc(C)c(-c2csc(Nc3ccc(Cl)cc3)n2)s1,149% (active)
9,Cc1cc(OC(=O)c2ccccc2)c([N+](=O)[O-])c(=O)[nH]1,106%
10,COCC(=O)Nc1cc(C(=O)OC)cc(C(=O)OC)c1,97.7%
11,COc1ccc(CCn2c(=N)c(C(=O)NCc3ccco3)cc3c(=O)n4cccc(C)c4nc32)cc1,94.5%
12,CN(C)c1ccc(C=C2C(=O)OC3(CCCC3)OC2=O)cc1,103%
13,CCOC(=O)c1c(-c2ccccc2)csc1NC(=S)NC(=O)c1ccccc1,106%
14,COc1cccc(C2c3[nH]c4ccccc4c3CCN2Cc2cccc(C)n2)c1 (stereo not drawn),126%
15,COC(=O)c1ccc(NC(=S)NN2CCOCC2)cc1,109%
16,Oc1ccc(Br)cc1C=Nc1ccc2[nH]ncc2c1,102%
17,Oc1ccc(Cl)cc1/C=N/c1nc2ccccc2[nH]1,143% (active)
18,Cc1cc2oc(=O)cc(CN3CCN(S(=O)(=O)c4cccs4)CC3)c2cc1C(C)C,98.7%
19,Cn1c(-c2ccc(F)cc2)cnc1SCC(=O)NCc1ccco1,101%
20,Cc1nc(C)c(C(=O)Nc2cccc(C)c2C)o1,105%
21,O=C(NNC1=C(C(=O)C(F)(F)F)CCC1)c1ccncc1,95.6%
22,COc1ccc2c(Cl)c(C(=O)NCc3ccco3)sc2c1,95.9%
23,O=C(CNC1CCCCC1)NCC1(c2ccccc2)CCCC1,112%
